ChEMBL document CHEMBL5136958, “The development of HEC-866 and its analogues for the treatment of idiopathic pulmonary fibrosis” (RSC Med Chem, 2021)
Activity calls are given as the source filed them. No cut-off for these calls is given here.

Tests used:
[1] = Half life in cynomolgus monkey at 5 mg/kg, po by LC-MS/MS analysis; type: ADME, organism-based, Macaca fascicularis; conditions: in vivo
Rattus norvegicus [2] = test: Antifibrotic activity against bleomycin-induced pulmonary fibrosis in Sprague-Dawley rat assessed as reduction in lung hydroxyproline content at 6 mg/kg, po administered daily for 1 to 14 days starting from post bleomycin stimulation; type: functional, organism-based; conditions: time 1-14 day
Cytochrome P450 2D6 = Cytochrome P450 2D6 (Homo sapiens, UniProt P10635); test: Inhibition of CYP2D6 in human liver microsomes by LC-MS/MS analysis; type: ADME, Microsome
Procedure, shortened: (§1)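 Human microsomes incubated with CYP-specific substrates (1A2, 2C9, 2C19, 2D6, 3A4) and test compound at 0.0–10 μM; IC50 determined.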

HFL1 [3] = test: Antifibrotic activity in TGF-beta1-induced HFL1 cell injury assessed as down regulation of collagen 1 mRNA expression at 0.625 to 10 uM measured after 24 hrs by RT-PCR analysis; type: functional, cell-based; conditions: Homo sapiens, dose 0.625-10 µM
Procedure, shortened: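 TGF-β1-induced HFL-1 cells treated 24 h (test range 0.625–10 μM; comparator 3 mM); collagen 1 and collagen 3 mRNA measured by RT-PCR; mean of n = 3.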

Cytochrome P450 1A2 = molecular target: T1, Cytochrome P450 1A2 (Homo sapiens, UniProt P05177); test: Inhibition of CYP1A2 in human liver microsomes by LC-MS/MS analysis; type: ADME, Microsome; procedure, shortened: as §1
T1 sequence (P05177 whole entry): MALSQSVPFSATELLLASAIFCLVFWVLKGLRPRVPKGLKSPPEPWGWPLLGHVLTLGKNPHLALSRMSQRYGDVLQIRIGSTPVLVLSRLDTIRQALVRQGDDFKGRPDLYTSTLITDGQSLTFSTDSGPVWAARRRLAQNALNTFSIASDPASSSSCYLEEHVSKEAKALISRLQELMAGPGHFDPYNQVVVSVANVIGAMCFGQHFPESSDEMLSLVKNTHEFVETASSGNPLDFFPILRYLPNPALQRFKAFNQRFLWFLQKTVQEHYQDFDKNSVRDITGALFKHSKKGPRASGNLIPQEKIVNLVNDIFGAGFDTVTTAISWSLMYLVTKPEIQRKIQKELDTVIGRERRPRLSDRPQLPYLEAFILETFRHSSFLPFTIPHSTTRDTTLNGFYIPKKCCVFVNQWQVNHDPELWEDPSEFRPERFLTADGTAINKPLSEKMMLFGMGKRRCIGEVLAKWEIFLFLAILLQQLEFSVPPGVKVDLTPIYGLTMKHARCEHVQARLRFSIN

[4] = AUClast in dog at 5 mg/kg, po by LC-MS/MS analysis; type: ADME, organism-based, Canis lupus familiaris; set-up: time 0 - last, dose 5 mg/kg, route po; conditions: in vivo
[5] = Half life in dog liver microsomes by LC-MS/MS analysis; type: ADME, Canis lupus familiaris, Microsome
Procedure, shortened: (§2)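 Liver microsomes (human, monkey, dog, rat, mouse) incubated with test compound at 37 °C with NADPH cofactor; samples at 0, 5, 15, 30, 60 min for half-life and in vitro CLint.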

[6] = Mutagenecity in Salmonella typhimurium TA98 at 7.8 to 1000 ug measured after 2 to 3 days by mini-Ames test; type: toxicity, Salmonella enterica subsp. enterica serovar Typhimurium; conditions: dose lower 7.8 µg, time lower 2 day, dose upper 1000 µg, time upper 3 day
Procedure, shortened: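 Bacterial reverse mutation assay scoring reverse gene mutations at the histidine locus in Salmonella typhimurium strains TA98 and TA100.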

[7] = Cmax in Sprague-Dawley rat model of bleomycin-induced pulmonary fibrosis at 5 mg/kg, po by LC-MS/MS analysis; type: ADME, organism-based; set-up: dose 5 mg/kg, route po; conditions: in vivo
Procedure, shortened: (§3)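 Male Sprague-Dawley rats with induced pulmonary fibrosis; single i.v. (2.0 mg kg⁻¹) or p.o. (5.0 mg kg⁻¹) administration. Plasma samples stored at −70 °C; the supernatant was analysed by LC-MS/MS for PK parameters.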

Rattus norvegicus [8] = test: Antifibrotic activity against bleomycin-induced pulmonary fibrosis in po dosed Sprague-Dawley rat assessed as reduction in histopathological changes administered daily for 1 to 14 days starting from post bleomycin stimulation by H and E staining based assay; type: functional, organism-based; conditions: dose 2-6 mg/kg, time 1-14 day, DDE = dose-dependent effect
Procedure, shortened: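 Bleomycin-induced lung fibrosis in SD rats; oral dosing daily from day 1 for 14 days; saline for sham and bleomycin groups; comparator 100 mg kg⁻¹ d, test doses 2 and 6 mg kg⁻¹ d; lung pathology assessed by HE histology.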

[9] = Oral bioavailability in cynomolgus monkey at 5 mg/kg by LC-MS/MS analysis; type: ADME, organism-based, Macaca fascicularis; conditions: in vivo
[10] = Intrinsic clearance in dog liver microsomes by LC-MS/MS analysis; type: ADME, Canis lupus familiaris, Microsome; conditions: read-out: CLH; procedure, shortened: as §2
[11] = Intrinsic clearance in mouse liver microsomes by LC-MS/MS analysis; type: ADME, Microsome; conditions: read-out: CLH
Procedure, shortened: (§4)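 Liver microsomes were incubated with the compound at 37 °C with NADPH as cofactor and sampled at 0, 5, 15, 30 and 60 min. Half-life (min) and in vitro CLint (mL min⁻¹ kg) were derived from these samples.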

Cytochrome P450 3A4 = Cytochrome P450 3A4 (Homo sapiens, UniProt P08684); test: Inhibition of CYP3A4 in human liver microsomes by LC-MS/MS analysis; type: ADME, Microsome; procedure, shortened: as §1
[12] = Oral bioavailability in dog at 5 mg/kg by LC-MS/MS analysis; type: ADME, organism-based, Canis lupus familiaris; conditions: in vivo
[13] = Intrinsic clearance in rat liver microsomes by LC-MS/MS analysis; type: ADME, Microsome; conditions: read-out: CLH; procedure, shortened: as §4
[14] = Clearance in dog at 1 mg/kg, iv by LC-MS/MS analysis; type: ADME, organism-based, Canis lupus familiaris; conditions: in vivo
[15] = Toxicity in po dosed Sprague-Dawley rat administered once daily for 28 days; type: organism-based; conditions: in vivo, time 28 day
[16] = Clearance in Sprague-Dawley rat model of bleomycin-induced pulmonary fibrosis at 2 mg/kg, iv by LC-MS/MS analysis; type: ADME, organism-based; conditions: in vivo; procedure, shortened: as §3
[17] = Half life in Sprague-Dawley rat model of bleomycin-induced pulmonary fibrosis at 2 mg/kg, iv by LC-MS/MS analysis; type: ADME, organism-based; conditions: in vivo; procedure, shortened: as §3
HFL1 [18] = test: Antifibrotic activity in TGF-beta1-induced HFL1 cell injury assessed as alpha-SMA expression at 5 uM measured after 48 hrs by Western blot analysis (reference value: 100%); type: functional, Homo sapiens
Procedure, shortened: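 HFL-1 cells stimulated with TGF-β1; α-SMA protein detected by Western blot with anti-α-SMA antibody, normalised to tubulin; mean of n = 3.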

Cytochrome P450 2C9 = Cytochrome P450 2C9 (Homo sapiens, UniProt P11712); test: Inhibition of CYP2C9 in human liver microsomes by LC-MS/MS analysis; type: ADME, Microsome; procedure, shortened: as §1
[19] = Volume of distribution at steady state in cynomolgus monkey at 1 mg/kg, iv by LC-MS/MS analysis; type: ADME, organism-based, Macaca fascicularis; conditions: in vivo, read-out: Vdss
[20] = Volume of distribution at steady state in Sprague-Dawley rat model of bleomycin-induced pulmonary fibrosis at 2 mg/kg, iv by LC-MS/MS analysis; type: ADME, organism-based; conditions: in vivo, read-out: Vdss
Procedure, shortened: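 Male Sprague-Dawley rats with induced pulmonary fibrosis were dosed 2.0 mg kg⁻¹ i.v. or 5.0 mg kg⁻¹ p.o. Plasma was stored at -70 °C, and the supernatant was analysed by LC-MS/MS.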

[21] = AUClast in Sprague-Dawley rat model of bleomycin-induced pulmonary fibrosis at 5 mg/kg, po by LC-MS/MS analysis; type: ADME, organism-based; set-up: time 0 - last, dose 5 mg/kg, route po; conditions: in vivo; procedure, shortened: as §3
[22] = Cmax in dog at 5 mg/kg, po by LC-MS/MS analysis; type: ADME, organism-based, Canis lupus familiaris; set-up: dose 5 mg/kg, route po; conditions: in vivo
[23] = Half life in mouse liver microsomes by LC-MS/MS analysis; type: ADME, Microsome; procedure, shortened: as §2
[24] = AUC(infinity) in Sprague-Dawley rat model of bleomycin-induced pulmonary fibrosis at 5 mg/kg, po by LC-MS/MS analysis; type: ADME, organism-based; set-up: time infinity, dose 5 mg/kg, route po; conditions: in vivo; procedure, shortened: as §3

Chain of Cytochrome P450 3A4 (P08684 whole entry): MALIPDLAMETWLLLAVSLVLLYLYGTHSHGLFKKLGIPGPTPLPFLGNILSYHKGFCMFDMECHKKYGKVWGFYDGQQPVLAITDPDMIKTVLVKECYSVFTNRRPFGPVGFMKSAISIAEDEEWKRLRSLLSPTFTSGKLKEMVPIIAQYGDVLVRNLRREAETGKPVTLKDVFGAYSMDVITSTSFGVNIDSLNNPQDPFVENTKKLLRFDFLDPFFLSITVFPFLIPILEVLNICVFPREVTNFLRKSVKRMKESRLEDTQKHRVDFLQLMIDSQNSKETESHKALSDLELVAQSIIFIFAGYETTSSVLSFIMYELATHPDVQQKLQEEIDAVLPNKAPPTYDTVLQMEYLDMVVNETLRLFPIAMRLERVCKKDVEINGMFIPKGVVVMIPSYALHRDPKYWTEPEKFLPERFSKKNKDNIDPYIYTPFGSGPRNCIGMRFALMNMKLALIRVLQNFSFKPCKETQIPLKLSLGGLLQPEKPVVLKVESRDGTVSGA
Chain of Cytochrome P450 2D6 (P10635 whole entry): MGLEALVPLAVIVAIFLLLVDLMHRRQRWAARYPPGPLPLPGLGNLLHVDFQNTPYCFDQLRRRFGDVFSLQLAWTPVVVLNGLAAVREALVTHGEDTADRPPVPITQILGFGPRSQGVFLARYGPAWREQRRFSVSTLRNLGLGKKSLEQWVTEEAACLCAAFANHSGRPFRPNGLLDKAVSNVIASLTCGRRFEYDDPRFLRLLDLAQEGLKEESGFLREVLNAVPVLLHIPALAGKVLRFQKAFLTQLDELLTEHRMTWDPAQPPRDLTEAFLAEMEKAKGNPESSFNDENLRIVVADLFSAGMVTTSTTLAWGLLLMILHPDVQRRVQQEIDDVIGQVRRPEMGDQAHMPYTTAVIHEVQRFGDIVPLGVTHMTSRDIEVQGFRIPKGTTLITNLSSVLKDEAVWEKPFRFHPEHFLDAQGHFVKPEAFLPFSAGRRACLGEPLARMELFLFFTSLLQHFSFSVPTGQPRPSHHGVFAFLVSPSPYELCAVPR
Chain of Cytochrome P450 2C9 (P11712 whole entry): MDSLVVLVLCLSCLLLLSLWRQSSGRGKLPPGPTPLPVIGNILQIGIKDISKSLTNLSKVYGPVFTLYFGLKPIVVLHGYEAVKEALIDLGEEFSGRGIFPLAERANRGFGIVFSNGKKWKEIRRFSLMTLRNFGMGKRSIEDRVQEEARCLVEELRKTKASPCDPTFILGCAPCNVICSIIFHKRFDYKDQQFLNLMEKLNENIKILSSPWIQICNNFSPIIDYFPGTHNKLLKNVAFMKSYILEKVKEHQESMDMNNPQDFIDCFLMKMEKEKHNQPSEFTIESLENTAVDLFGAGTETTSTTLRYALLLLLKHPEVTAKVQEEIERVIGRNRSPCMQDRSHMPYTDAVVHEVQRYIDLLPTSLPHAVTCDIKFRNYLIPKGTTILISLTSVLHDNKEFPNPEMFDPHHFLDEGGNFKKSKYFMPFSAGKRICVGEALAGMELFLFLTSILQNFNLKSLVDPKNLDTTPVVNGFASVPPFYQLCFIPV

In the case of `Cc1cc(=O)n(-c2ccc(N3CCC(Cc4ccc(Cl)c(F)c4)CC3)c(Cl)c2)c(C)n1`, the half-life [1] is reported as 14 h, the Activity (Rattus norvegicus [2]) is reported as “Active” and the IC50 (Cytochrome P450 2D6) is reported as greater than 10 µM. For the same molecule, the Activity (HFL1 [3]) was “Active”, the IC50 (Cytochrome P450 1A2) was greater than 10 µM and the AUC(0-t) [4] was 5910 ng·h/mL. The half-life [5] was 4.93 h, the Activity [6] was “Non-Toxic” and the Cmax [7] was 1120 ng/mL. The Activity (Rattus norvegicus [8]) was “Dde”, the bioavailability [9] was 72% and the CLint scaled [10] was 11.7 mL/min/kg. For the same molecule, the CLint scaled [11] was 77 mL/min/kg, the IC50 (Cytochrome P450 3A4) was greater than 10 µM and the bioavailability [12] was 15%. For the same molecule, the CLint scaled [13] was 24.2 mL/min/kg, the clearance [14] was 1.67 mL/min/kg and the MTD at 672 h [15] was greater than 500 mg/kg. The clearance [16] was 4.33 mL/min/kg, the half-life [17] was 26 h and the Activity (HFL1 [18]) was 72.56%. The IC50 (Cytochrome P450 2C9) was greater than 10 µM, the Vd [19] was 3.9 L/kg and the Vd [20] was 8.2 L/kg. The AUC(0-t) [21] was 11200 ng·h/mL, the Cmax [22] was 628 ng/mL and the half-life [23] was 1.18 h. For the same molecule, the AUC(0-inf) [24] was 17100 ng·h/mL.
